Results of several laboratories.
EGFR L858R/T790M: Epidermal growth factor receptor (EGFR, Homo sapiens, UniProt P00533, L858R/T790M)
EGFR del752-759: Epidermal growth factor receptor (EGFR, Homo sapiens, UniProt P00533, del752-759)
EGFR L858R: Epidermal growth factor receptor (EGFR, Homo sapiens, UniProt P00533, L858R)
EGFR T790M: Epidermal growth factor receptor (EGFR, Homo sapiens, UniProt P00533, T790M)
EGFR G719C: Epidermal growth factor receptor (EGFR, Homo sapiens, UniProt P00533, G719C)
EGFR G719S: Epidermal growth factor receptor (EGFR, Homo sapiens, UniProt P00533, G719S)
EGFR L861Q: Epidermal growth factor receptor (EGFR, Homo sapiens, UniProt P00533, L861Q)
EGFR del746-750: Epidermal growth factor receptor (EGFR, Homo sapiens, UniProt P00533, del746-750)

With O=C(NCCCN1CCOCC1)c1ccc(Nc2nccc(-c3cc4ccccc4s3)n2)cc1 the remaining binding was 75% (EGFR L858R/T790M; binding, competition with immobilised ligand; 1 µM).
Cc1nc(N2CC[C@@H](O)C2)ncc1-c1cc(C(F)(F)F)cc2[nH]ncc12 has a remaining binding of 99% (EGFR del752-759; cell-free assay, competition with immobilised ligand; 1 µM).
O=C(NCCCN1CCOCC1)c1ccc(Nc2ncc(Cl)c(-c3ccc(Cl)s3)n2)cc1 gave a remaining binding of 100% (Epidermal growth factor receptor (EGFR, Homo sapiens, UniProt P00533, del747-750/T751S); binding, competition with immobilised ligand; 1 µM).
Cc1cnn2ncc(-c3ccnc(N(C)C)n3)c2c1 has a remaining binding of 75% (Epidermal growth factor receptor (EGFR, Homo sapiens, UniProt P00533); binding; 1 µM).
C[C@@H](c1cccc(C#N)c1)n1cc(Cl)cc(C(N)=O)c1=N gave a remaining binding of 100% (EGFR L858R; cell-free assay, competition with immobilised ligand; 1 µM).
For O=C(c1ccc(Nc2ncc(Cl)c(-c3cc4ccccc4s3)n2)cc1)N1CCC(N2CCCC2)CC1, the remaining binding was 58% (EGFR T790M; binding, competition with immobilised ligand; 1 µM).
For CNC(=O)[C@@H]1CC[C@@H](n2c(-c3ccc4cnccc4c3)nc3ccc(C(=O)NCc4cccc(C(N)=O)c4)cc32)C1, the remaining binding was 100% (EGFR G719C; binding, competition with immobilised ligand; 1 µM).
For CN(CCCC(F)(F)F)c1nccc(-c2cnn3ncccc23)n1, the remaining binding was 100% (EGFR G719C; binding; 1 µM).
With O=C(NCC1CCOCC1)c1n[nH]cc1NC(=O)c1c(F)cccc1F the remaining binding was 89% (EGFR L858R; binding, competition with immobilised ligand; 1 µM).
Cc1cnc(Nc2ccc(C(=O)N3CCC(N4CCCC4)CC3)cc2)nc1-c1cc2ccccc2s1 gave a remaining binding of 84% (EGFR del752-759; binding, competition with immobilised ligand; 1 µM).
CCOC(=O)c1cc2cc(-c3cc(C(=O)NCc4ccc(C(=O)O)cc4)nn3C)ccc2[nH]1 gave a remaining binding of 100% (EGFR G719C; cell-free assay, competition with immobilised ligand; 0.1 µM).
For COc1cnc(Nc2cccc(S(N)(=O)=O)c2)nc1N1CCN(c2ccccc2)C(=O)C1, the remaining binding was 100% (EGFR G719S; binding, competition with immobilised ligand; 1 µM).
With C[C@H]1CCN(c2nccc(-c3cnn4ncccc34)n2)C1 the remaining binding was 81% (EGFR L861Q; binding; 1 µM).
With O=C(N1CCS(=O)(=O)CC1)N1C[C@H](c2ccc(OC(F)(F)F)cc2)C[C@H](c2nc(C3CC3)no2)C1 the remaining binding was 100% (EGFR L858R; cell-free assay, competition with immobilised ligand; 1 µM).
N[C@H]1CCN(c2nccc(-c3cnn4ncccc34)n2)C1 gave a remaining binding of 89% (EGFR L858R/T790M; binding; 1 µM).
The remaining binding of C[C@@H]1CN(c2cc(-c3n[nH]c4ccc(OC5(C)CC5)cc34)ncn2)C[C@H](C)O1 is reported as 59% (EGFR G719S; cell-free assay, competition with immobilised ligand; 0.1 µM).
With CN1CCN(c2ccc(Nc3nccc(-c4ccccc4)n3)cc2C(F)(F)F)CC1 the remaining binding was 56% (EGFR del746-750; binding; 10 µM).
O=C(Nc1c[nH]nc1C(=O)NC1CCNCC1)c1cc(F)cc(F)c1 gave a remaining binding of 100% (EGFR G719S; binding, competition with immobilised ligand; 1 µM).
c1cncc(-c2cccc(Nc3nccc(NC4CCCCC4)n3)c2)c1 gave a remaining binding of 69% (EGFR del752-759; binding, competition with immobilised ligand; 10 µM).
With CCC(=O)N[C@H]1CC[C@@H](C(=O)N(C)c2ccc(-c3nc4ccccc4o3)cc2)C1 the remaining binding was 78% (EGFR del746-750; cell-free assay, competition with immobilised ligand; 1 µM).
For CCN1CCN(Cc2ccc(C(=O)Nc3ccc(C)c(Oc4ccc5c(c4)CC(=O)N5)c3)cc2C(F)(F)F)CC1, the remaining binding was 83% (EGFR T790M; binding, competition with immobilised ligand; 1 µM).
The remaining binding of O=C(c1ccc(Nc2nccc(-c3cc4ccccc4s3)n2)cc1)N1CCC(N2CCCC2)CC1 is reported as 67% (EGFR T790M; binding, competition with immobilised ligand; 1 µM).
With CN1CCN(c2ccc(Nc3nccc(-c4cccc([N+](=O)[O-])c4)n3)cc2C(F)(F)F)CC1 the remaining binding was 29% (EGFR L858R/T790M; binding; 10 µM).
O=C(c1ccc(Nc2ncc(Cl)c(-c3ccc(Cl)s3)n2)cc1)N1CCC(N2CCCC2)CC1 has a remaining binding of 72% (EGFR L858R; binding, competition with immobilised ligand; 1 µM).
For Nc1ncc2c(n1)-c1c([nH]c3ccc(C#CC4CC4)cc13)CCCC2, the remaining binding was 86% (EGFR T790M; binding, competition with immobilised ligand; 1 µM).
For F[C@@H]1CCN(c2nccc(-c3cnn4ncccc34)n2)C1, the remaining binding was 100% (EGFR del752-759; binding; 1 µM).
CSc1cccnc1N1CCN(Cc2nc3ccccc3[nH]2)CC1 has a remaining binding of 85% (EGFR T790M; cell-free assay, competition with immobilised ligand; 1 µM).
The remaining binding of CN(C)c1ncc(F)c(-c2cnn3ncccc23)n1 is reported as 100% (EGFR del752-759; binding; 1 µM).
FC(F)(F)c1ccc2c(c1)nc(-c1cccnc1)n2C1CC1 gave a remaining binding of 93% (EGFR G719S; cell-free assay, competition with immobilised ligand; 1 µM).
COc1cnc(Nc2cccc(S(N)(=O)=O)c2)nc1N1CCN(c2ccccc2)CC1 gave a remaining binding of 100% (EGFR L861Q; binding, competition with immobilised ligand; 1 µM).
CN(C)c1nccc(-c2cnc3ncccn23)n1 has a remaining binding of 100% (EGFR G719C; binding; 1 µM).
